High-throughput results (PubChem)
This is a sample that favours compounds with a hit; in the whole collection about 3.7% have one here.
KCNQ1 pot = human KCNQ1 channel potentiation or activation. B-score at 10 µM. CHO-K1 KCNQ1, thallium flux FluxOR fluorescence; hits give high values. 310,000 tested, 0.35% active. AID 2648. P51787;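 active = fluorescence ratio B-score, a plate-corrected score, at least three library SD, with initial intensity B-score within 5 SD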
Target sequence (P51787 whole entry, looked up): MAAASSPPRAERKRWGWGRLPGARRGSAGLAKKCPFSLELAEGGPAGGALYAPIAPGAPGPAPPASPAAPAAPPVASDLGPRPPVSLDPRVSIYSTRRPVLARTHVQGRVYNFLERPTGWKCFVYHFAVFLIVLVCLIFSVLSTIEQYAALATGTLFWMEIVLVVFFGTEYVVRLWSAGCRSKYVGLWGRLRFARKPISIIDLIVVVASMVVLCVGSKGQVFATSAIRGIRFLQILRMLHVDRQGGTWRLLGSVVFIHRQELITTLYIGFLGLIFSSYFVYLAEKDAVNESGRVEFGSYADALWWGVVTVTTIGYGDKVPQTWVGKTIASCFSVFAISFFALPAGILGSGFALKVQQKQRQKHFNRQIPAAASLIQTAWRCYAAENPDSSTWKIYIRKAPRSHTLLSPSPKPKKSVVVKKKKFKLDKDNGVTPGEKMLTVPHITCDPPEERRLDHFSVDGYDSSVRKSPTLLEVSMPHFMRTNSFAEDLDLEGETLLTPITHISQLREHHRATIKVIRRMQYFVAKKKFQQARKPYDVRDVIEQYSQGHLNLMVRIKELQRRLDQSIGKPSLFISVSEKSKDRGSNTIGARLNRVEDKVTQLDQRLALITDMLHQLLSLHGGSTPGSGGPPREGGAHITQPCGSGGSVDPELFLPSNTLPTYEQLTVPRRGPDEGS
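assay system = CHO-K1 cells stably expressing KCNQ1 | medium = assay buffer, equal DMSO in all wells | timing = 37 °C overnight plating, 90-min dark dye load, 20-min compound pretreatment | measured by = kinetic FluxOR thallium fluorescence, 10-s 1-Hz baseline, 110-s post-stimulus read | measure = fluorescence change relative to baseline, converted to B score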
KCNK9 inh = inhibitors of human KCNK9 two-pore domain potassium channel; Q9NPC2; HEK293 KCNK9, FluxOR thallium flux fluorescence; hits give low values; B-score at 10 µM; 310,000 tested, 1.2% active; AID 488922;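 active = ratio B-score over 3 SD below the library mean, with starting fluorescence within 5 SD of its mean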;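 note: negative B-score means less thallium flux so channel inhibition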
KCNQ1 block = human KCNQ1 channel inhibition; P51787; CHO-K1 KCNQ1, FluxOR thallium flux fluorescence; hits give high values; AID 2642; B-score at 10 µM; 310,000 tested, 1.3% active;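 active = compounds whose thallium flux B-score, printed positive for inhibition, exceeds three library SD while starting fluorescence stays within three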;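 note: channel opened by potassium depolarization with thallium stimulus after 20 min compound exposure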
hERG rescue = compounds protecting human hERG from proarrhythmic drug block; Q12809; CHO-hERG, FluxOR thallium flux, dofetilide IC70 present; activation (rescue from dofetilide block), less the hit threshold, % at 10 µM; 310,000 tested, 0.51% active;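 active = activation above the mean of controls blocked by dofetilide plus 5 SD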;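 note: thallium influx through hERG after potassium depolarization seen as dye fluorescence rise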
KCNK3 block = human KCNK3 channel inhibition, primary screen | CHO-KCNK3 thallium flux, FluxOR fluorescence; hits give low values | 340,000 tested, 0.84% active | AID 602410 | O14649 | B-score at 10 µM;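 active = B-score under library mean minus 4 SD, starting fluorescence ratio at most library mean plus 5 SD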;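 note: more negative B-score means stronger inhibition of thallium flux through KCNK3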
Kir21 inh = Kir2.1 (mouse) channel inhibition | P35561 | HEK293-Kir2.1, FluxOR thallium flux fluorescence; hits give low values | B-score at 10 µM | 310,000 tested, 0.85% active | AID 1672;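 active = fluorescence ratio B-score at or below minus 3 SD of library scores, with starting-brightness B-score within 2 SD, cut at about -4.2 in these data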;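 note: channel flux triggered by added potassium and thallium sulfate stimulus; B-score of peak minus minimum fluorescence over baseline after thallium stimulus; more negative B-score means stronger Kir2.1 block with less thallium influx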
* = called active by the depositor; i = inactive; . = not tested or not shown.

SMILES	KCNQ1 pot	KCNK9 inh	KCNQ1 block	hERG rescue	KCNK3 block	Kir21 inh
Cc1cccc(-c2noc(CN(C(=O)c3ccc(Br)o3)C(C)C)n2)c1	i	i	i	-10	i	-1.1
c1ccc(C2(CNc3ccccn3)CCCC2)cc1	i	i	i	-10	i	-4.4*
O=C(Cc1ccccn1)c1ccncc1	.	.	.	.	i	.
Cn1c(N)c(C(=O)CSc2nnc(C3CC3)n2Cc2ccccc2)c(=O)n(C)c1=O	.	.	.	.	i	.
C=C(C)Cn1cnc2cc(C)c(C)cc21	i	i	i	8.6*	i	-1.4
CCOC(=O)c1cc(-c2nnc(-c3ccc(Oc4ccccc4)cc3)o2)c(C)nc1C	i	i	i	-23	-10*	-0.91
O=C(CNC(=O)c1ccc(Cl)cc1)OCC(=O)c1ccccc1	i	i	i	-4	i	-0.03
Cc1cc(C(C)(C)C)cc(C)c1C[n+]1ccc2ccccc2c1	i	i	7*	-15	i	-1.4
CSc1nnc(CNS(=O)(=O)c2ccc(Cl)cc2)n1C	i	i	i	-6	i	0.32
CCOc1ccc(CCNC(=O)c2ccc(CS(=O)Cc3ccccc3Cl)o2)cc1 (stereo unspecified)	i	i	i	-18	i	-4.3*
COC(=O)c1c(C)oc2ccc(N(C(=O)c3ccncc3)S(=O)(=O)c3ccccc3)cc12	i	i	i	-12	i	-0.37
Cc1cccc(-n2c(C)cc(C=C3C(=O)c4ccccc4C3=O)c2C)c1	i	i	6*	-4	i	1.1
Cc1cccc(S(=O)(=O)N2CCCc3ccccc32)c1	i	i	i	-7	i	-6.4*
O=C1NC(Cc2ccc(O)cc2)c2nc3cc(Cl)ccc3c(=O)n2-c2cc(Cl)ccc21 (stereo unspecified)	.	.	.	.	i	.
CC(C)CC1NC(=O)C(CC(C)C)N(CO)C1=O (stereo unspecified)	.	.	.	.	i	.
Cn1nnnc1SC(C(=O)Nc1cccc(C(F)(F)F)c1)c1ccccc1 (stereo unspecified)	i	-7*	i	-11	i	0.11
NC(N)=N/N=C/c1cc([N+](=O)[O-])ccc1O	i	i	i	-6	i	1.4
Cc1ccccc1NC(=S)NCCC(c1ccccc1)c1ccccc1	i	i	7*	-6	i	-2.5
Cc1ccc(-n2cc(CNCCCn3ccnc3C)c(-c3ccc(F)cc3)n2)cc1	i	i	i	-15	i	-7.9*
CCN(C(=O)COc1ccc(F)cc1Br)c1c(N)n(Cc2ccccc2)c(=O)[nH]c1=O	.	.	.	.	i	.
CN(C(=O)/C(N=Nc1cccc(C(F)(F)F)c1)=C(\O)C(F)(F)F)c1ccccc1	i	i	6*	-24	i	-0.42
COc1ccc(CCNC(=O)CSc2nn(-c3ccccc3)c(=S)s2)cc1OC	i	i	i	-11	i	-6.6*
COCCOc1cc(NC(=O)c2cccc(OC)c2)c(Cl)cc1Cl	i	i	i	-5	i	0.68
O=C(Nc1cccc([N+](=O)[O-])c1)c1cc(S(=O)(=O)N2CCOCC2)cs1	i	i	i	-5	i	0.8
O=C(COC(=O)c1ccc(O)cc1)NCC1COc2ccccc2O1 (stereo unspecified)	.	.	.	.	i	.
SMILES	KCNQ1 pot	KCNK9 inh	KCNQ1 block	hERG rescue	KCNK3 block	Kir21 inh
CCOC(=O)c1cnc2ccc(OCC)cc2c1NCc1ccccc1OC	i	i	i	-5	i	0.95
COc1cc(/C=C2\SC(c3ccccc3)=NC2=O)cc(Cl)c1O	i	i	i	-8	-10*	2
CCN(C(=O)COC(=O)C(Cc1ccccc1)N1C(=O)c2ccccc2C1=O)C1CCS(=O)(=O)C1 (stereo unspecified)	8*	i	i	-8	i	-0.07
S=C(NCCC(c1ccccc1)c1ccccc1)Nc1cccc(Cl)c1	i	i	9*	-8	i	1.2
O=S(=O)(c1ccc(Cl)cc1)N1CCCC1c1nc2ccccc2s1 (stereo unspecified)	i	i	i	-12	i	-4.7*
O=C(Nc1nnc(-c2ccco2)o1)c1ccc2ccccc2c1	i	i	i	6.8*	i	1
CN1CCN(c2cc(N3CCc4ccccc4C3)c(F)cc2[N+](=O)[O-])CC1	i	i	i	-23	i	-4.7*
CN=C(C)c1c(O)c2ccccc2oc1=O	i	i	i	4.9*	i	-0.09
Cc1c(C(=O)Nc2ccc(S(=O)(=O)N(C)C3CCN(C)CC3)cc2)oc2c(Cl)cccc12	i	i	i	-17	i	-5*
Cc1ccc(C2=NOC(=O)/C2=C\C=C\c2ccccc2)cc1	8*	i	i	1	i	2
CCOC(=O)Nc1cc(C)ccc1OC	i	i	i	-7	i	0.33
O=C(CSc1nc(Nc2ccccc2)nc(N2CCOCC2)n1)Nc1ccc([N+](=O)[O-])cc1	i	i	i	-12	i	-0.18
COc1ccccc1C(=O)NC(CCSC)C(=O)OCC(=O)N1CCN(S(=O)(=O)c2ccc(C)cc2)CC1 (stereo unspecified)	.	.	.	.	i	.
CCCOc1ccc(C(=O)NC(=S)NNC(=O)c2c(-c3ccccc3)noc2C)cc1	15*	i	i	-12	i	1.3
O=C(C[n+]1cc(-c2ccccc2)n2c1CCCCC2)c1ccc(Cl)cc1	i	i	i	-9	i	0.74
O=C(Nc1ccccc1Cl)C1C2CCC3C(CCC21)C3(Cl)Cl (stereo unspecified)	i	i	i	-3	i	0.24
COc1ccc(Nc2nc3ccccc3nc2-n2nc(C)cc2C)cc1	i	-7.2*	i	-8	i	-0.04
O=C(c1ccco1)N1CCN(S(=O)(=O)c2ccc(S(=O)(=O)NC3CCCCC3)cc2)CC1	i	i	i	-7	i	0.96
O=C(NC1CCCCC1)C(Cc1ccccc1)NS(=O)(=O)c1cccs1 (stereo unspecified)	i	i	i	7.9*	i	-1
Cc1ccccc1N1CCN(Cc2c[nH]c3ccccc23)CC1	i	i	6*	-15	i	-5.5*
Cc1noc(NS(=O)(=O)c2ccc(NC(=O)c3cccc(S(=O)(=O)Nc4ccccc4F)c3)cc2)c1C	.	.	.	.	i	.
COc1cccc(N=C2NC(=O)/C(=C/c3cc([N+](=O)[O-])ccc3O)S2)c1	i	i	7*	-10	i	-0.36
Oc1ccc(Cl)cc1CNc1cccc2cccnc12	i	-7.7*	i	-4	i	2
CCN1CCN(CC(=O)N2CCCC(C(=O)c3ccc(Oc4ccccc4)cc3)C2)CC1 (stereo unspecified)	i	i	i	5.5*	i	-0.67
